IC50, Activity and inhibition data for 45 molecules are collected here from ChEMBL document CHEMBL3112420, “Discovery of 8-cyclopentyl-2-[4-(4-methyl-piperazin-1-yl)-phenylamino]-7-oxo-7,8-dihydro-pyrido[2,3-d]pyrimidine-6-carbonitrile (7x) as a potent inhibitor of cyclin-dependent kinase 4 (CDK4) and AMPK-related kinase 5 (ARK5)” (J Med Chem, 2014).

Active and inactive are the calls of the source. No cut-off for these calls is given here. A value given as a limit tells only on which side of the number the result lay.

The IC50 is the point on the concentration scale where inhibition reaches its midpoint. Low readings indicate inhibition by little substance, high ones a need for much substance.

In one test the test system is DU-145. As to the kind of experiment: Cytotoxicity against human DU145 cells after 96 hrs by Cell-Titer Blue assay. Format: functional, cell-based. The following applies: DU-145, 96 h.
A further test deals with K562. As to the kind of experiment: Cytotoxicity against human K562 cells after 96 hrs by Cell-Titer Blue assay. Format: functional, cell-based. The following applies: K562, 96 h.
Test [1] deals with Cyclin-dependent kinase 2/cyclin E1 (Homo sapiens, UniProt P24941). As to the kind of experiment: Inhibition of CDK2/cyclinE (unknown origin). Format: protein-complex assay.
The target of test [2] is Cyclin-dependent kinase 1/cyclin B1 (Homo sapiens, UniProt P06493). Kind of test: Inhibition of CDK1/cyclinB (unknown origin). The test is classed as protein-complex assay.
The test system of test [3] is MDA-MB-231. As to the kind of experiment: Induction of apoptosis in human MDA-MB-231 cells assessed as PARP cleavage at 1 to 10 uM after 24 hrs by Western blotting analysis. The test is classed as functional, cell-based. (In general: In western blotting, separated proteins are transferred to a membrane and probed.)
Test [4] has as its system MCF7. As to the kind of experiment: Induction of apoptosis in human MCF7 cells assessed as PARP cleavage at 1 to 10 uM after 24 hrs by Western blotting analysis. Format: functional, cell-based.
For test [5], the system named is MDA-MB-231. Kind of test: Cell cycle arrest in human MDA-MB-231 cells assessed as accumulation at sub-G1 phase at 0.5 to 1 uM after 48 hrs by propidium iodide staining-based flow cytometric analysis. Format: functional. A general note: Flow cytometry measures light scatter and fluorescence of single cells or particles in a stream.
Test [6] has as its system MCF7. Kind of test: Cell cycle arrest in human MCF7 cells assessed as accumulation at sub-G1 phase at 0.5 to 1 uM after 48 hrs by propidium iodide staining-based flow cytometric analysis. The test is classed as functional.
Test [7] deals with MDA-MB-231. As to the kind of experiment: Cell cycle arrest in human MDA-MB-231 cells assessed as accumulation at G1 phase at 0.5 to 1 uM after 24 hrs by propidium iodide staining-based flow cytometric analysis. Format: functional. A digest of the protocol:
(§1)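 Cells plated at 1.0 × 10^6 per dish, then treated 24 h later with increasing concentrations for 24 h. Floating and adherent cells were pooled, PBS-washed and fixed in ice-cold 70% ethanol for at least 24 h. They were then stained with propidium iodide plus RNase A for 30 min at 37 °C. Percentage of cells in each phase was read by flow cytometry.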

The subject of test [8] is MCF7. As to the kind of experiment: Cell cycle arrest in human MCF7 cells assessed as accumulation at G1 phase at 0.5 to 1 uM after 24 hrs by propidium iodide staining-based flow cytometric analysis. Format: functional. In a few lines:
as §1

Test [9] has as its target T1, Cyclin-dependent kinase 4/cyclin D1 (Homo sapiens) (UniProt P11802+P24385). Kind of test: Inhibition of recombinant CDK4/cyclinD1 in human MDA-MB-231 cells assessed as inhibition of retinoblastoma phosphorylation at Ser780 at 0.5 to 5 uM after 24 hrs by Western blotting analysis. Format: cell-based. In a few lines: (§2)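 Breast carcinoma cells were given increasing concentrations for 24 h. Total lysates (100 μg, 10% SDS-PAGE) were immunoblotted with antibodies against Ser780-phosphorylated and non-phosphorylated RB. Bands were read on an infrared scanning system.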

Test [10] addresses T1, Cyclin-dependent kinase 4/cyclin D1 (Homo sapiens). As to the kind of experiment: Inhibition of recombinant CDK4/cyclinD1 in human MCF7 cells assessed as inhibition of retinoblastoma phosphorylation at Ser780 at 0.5 to 5 uM after 24 hrs by Western blotting analysis. Format: cell-based. In a few lines:
as §2

Test [11] deals with Phosphatidylinositol 4,5-bisphosphate 3-kinase catalytic subunit delta isoform (Homo sapiens, UniProt O00329). Kind of test: Inhibition of PI3Kdelta (unknown origin).
The target in test [12] is NUAK family SNF1-like kinase 1 (Homo sapiens, UniProt O60285). Kind of test: Inhibition of ARK5 (unknown origin).
Sequence of NUAK family SNF1-like kinase 1 (O60285 whole entry): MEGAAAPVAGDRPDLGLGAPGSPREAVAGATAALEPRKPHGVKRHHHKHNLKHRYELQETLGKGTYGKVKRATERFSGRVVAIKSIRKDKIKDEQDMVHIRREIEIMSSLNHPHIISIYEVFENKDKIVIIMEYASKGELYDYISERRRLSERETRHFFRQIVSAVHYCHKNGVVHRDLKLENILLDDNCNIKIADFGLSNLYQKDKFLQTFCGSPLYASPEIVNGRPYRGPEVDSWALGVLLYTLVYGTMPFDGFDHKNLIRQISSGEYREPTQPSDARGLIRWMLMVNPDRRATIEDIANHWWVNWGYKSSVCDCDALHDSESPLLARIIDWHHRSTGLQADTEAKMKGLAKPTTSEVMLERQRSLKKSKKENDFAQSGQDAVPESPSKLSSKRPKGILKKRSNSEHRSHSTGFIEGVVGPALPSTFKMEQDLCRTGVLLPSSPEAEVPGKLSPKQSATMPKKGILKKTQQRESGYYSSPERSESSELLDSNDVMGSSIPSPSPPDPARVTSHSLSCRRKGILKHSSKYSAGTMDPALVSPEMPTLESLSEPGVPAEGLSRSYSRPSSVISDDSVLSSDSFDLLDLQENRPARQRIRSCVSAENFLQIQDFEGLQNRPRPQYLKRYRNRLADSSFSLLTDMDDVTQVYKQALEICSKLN

Sequence of Cyclin-dependent kinase 1/cyclin B1 (P06493 whole entry): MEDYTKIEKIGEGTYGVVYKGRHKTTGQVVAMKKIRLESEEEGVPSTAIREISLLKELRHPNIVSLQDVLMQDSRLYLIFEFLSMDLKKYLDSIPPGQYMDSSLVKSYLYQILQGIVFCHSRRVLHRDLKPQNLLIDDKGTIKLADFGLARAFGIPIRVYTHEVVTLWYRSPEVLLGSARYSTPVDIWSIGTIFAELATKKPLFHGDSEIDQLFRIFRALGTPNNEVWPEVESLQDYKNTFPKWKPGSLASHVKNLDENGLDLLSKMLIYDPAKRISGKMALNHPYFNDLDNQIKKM
Sequence of Cyclin-dependent kinase 1/cyclin B1 (P14635 whole entry, further chain): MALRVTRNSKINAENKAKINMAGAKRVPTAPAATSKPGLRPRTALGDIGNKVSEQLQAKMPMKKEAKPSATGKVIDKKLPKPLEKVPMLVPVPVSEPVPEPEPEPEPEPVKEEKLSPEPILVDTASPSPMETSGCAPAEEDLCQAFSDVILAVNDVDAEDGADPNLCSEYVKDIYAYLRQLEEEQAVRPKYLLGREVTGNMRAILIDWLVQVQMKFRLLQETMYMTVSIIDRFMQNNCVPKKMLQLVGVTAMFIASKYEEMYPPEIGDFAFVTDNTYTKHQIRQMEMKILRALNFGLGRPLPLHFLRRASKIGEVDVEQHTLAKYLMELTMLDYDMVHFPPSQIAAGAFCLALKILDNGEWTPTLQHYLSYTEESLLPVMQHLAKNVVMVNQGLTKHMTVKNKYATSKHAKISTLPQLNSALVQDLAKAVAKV
Sequence of Phosphatidylinositol 4,5-bisphosphate 3-kinase catalytic subunit delta isoform (O00329 whole entry, canonical isoform): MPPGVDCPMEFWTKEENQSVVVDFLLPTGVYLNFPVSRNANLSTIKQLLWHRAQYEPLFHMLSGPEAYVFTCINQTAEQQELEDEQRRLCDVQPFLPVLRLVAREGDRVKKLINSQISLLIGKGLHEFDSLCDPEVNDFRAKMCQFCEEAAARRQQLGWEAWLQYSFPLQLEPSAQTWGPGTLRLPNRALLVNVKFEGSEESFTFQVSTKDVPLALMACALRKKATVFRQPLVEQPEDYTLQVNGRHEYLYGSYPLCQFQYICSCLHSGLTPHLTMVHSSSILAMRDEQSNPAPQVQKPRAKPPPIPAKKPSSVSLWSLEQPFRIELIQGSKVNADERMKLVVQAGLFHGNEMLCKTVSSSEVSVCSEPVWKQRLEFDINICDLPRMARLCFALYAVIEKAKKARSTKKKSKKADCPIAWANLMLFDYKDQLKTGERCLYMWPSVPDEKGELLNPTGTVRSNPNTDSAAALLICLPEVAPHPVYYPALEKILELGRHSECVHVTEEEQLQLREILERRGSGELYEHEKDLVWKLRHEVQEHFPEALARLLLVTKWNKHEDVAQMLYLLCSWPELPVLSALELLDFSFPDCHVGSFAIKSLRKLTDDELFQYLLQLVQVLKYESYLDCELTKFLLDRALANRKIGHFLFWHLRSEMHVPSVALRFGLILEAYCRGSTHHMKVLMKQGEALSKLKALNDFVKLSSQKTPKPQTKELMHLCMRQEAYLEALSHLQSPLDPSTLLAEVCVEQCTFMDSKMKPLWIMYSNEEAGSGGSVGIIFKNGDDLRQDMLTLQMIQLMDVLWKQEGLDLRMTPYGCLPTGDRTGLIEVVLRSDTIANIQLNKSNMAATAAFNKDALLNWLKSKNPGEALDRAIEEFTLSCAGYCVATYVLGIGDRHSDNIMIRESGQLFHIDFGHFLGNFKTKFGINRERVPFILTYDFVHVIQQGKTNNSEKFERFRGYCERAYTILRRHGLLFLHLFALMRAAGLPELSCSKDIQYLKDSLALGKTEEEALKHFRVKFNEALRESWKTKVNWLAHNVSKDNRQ

In the case of `CN1CCN(c2ccc(Nc3ncc4cc(S(=O)(=O)Cc5ccc(Cl)cc5)c(=O)n(C5CCCC5)c4n3)cc2)CC1`, the IC50 with DU-145 was 75 µM; with K562 it was 10 µM.
For `CN1CCN(c2ccc(Nc3ncc4cc(C#N)c(=O)n(C5CC5)c4n3)cc2)CC1` the same measures were 2.5 µM and 2.5 µM.
In the same order, the values of `N#Cc1cc2cnc(Nc3ccc(Cl)cc3)nc2n(C2CCCC2)c1=O` are 30 µM and 30 µM.
In the same order, the values of `CCn1c(=O)c(C#N)cc2cnc(Nc3ccc(N4CCN(C)CC4)cc3)nc21` are 1.5 µM and 0.75 µM.
Consider `COc1cc(Nc2ncc3cc(C#N)c(=O)n(C4CCCC4)c3n2)cc(OC)c1OC`, for which the IC50 came out at 5 µM in the test on DU-145 and 2.5 µM in the test with K562.
For `CN1CCN(c2ccc(Nc3ncc4cc(C#N)c(=O)n(C)c4n3)cc2)CC1` the same measures were 75 µM and 75 µM.
For `CN1CCN(c2ccc(Nc3ncc4cc(S(=O)(=O)c5ccccc5)c(=O)n(C5CCCC5)c4n3)cc2)CC1` the same measures were 75 µM and 30 µM.
In the same order, the values of `CC(=O)N(c1ccc(N2CCN(C)CC2)cc1)c1ncc2cc(C#N)c(=O)n(C3CCCC3)c2n1` are 5 µM and 0.75 µM.
In the case of `COc1ccc(F)cc1Nc1ncc2cc(C#N)c(=O)n(C3CCCC3)c2n1`, the IC50 in the test on DU-145 and in the test with K562 was 75 µM in each case.
With `N#Cc1cc2cnc(Nc3ccccn3)nc2n(C2CCCC2)c1=O`, the IC50 came out at 3 µM in the test on DU-145 and 0.5 µM with K562.
In the same order, the values of `N#Cc1cc2cnc(Nc3cnc4ccccc4c3)nc2n(C2CCCC2)c1=O` are 5 µM and 5 µM.
In the same order, the values of `N#Cc1ccnc(Nc2ncc3cc(C#N)c(=O)n(C4CCCC4)c3n2)c1` are 30 µM and 5 µM.
For the molecule `Nc1ccc2c(=S)c3ccccc3[nH]c2c1`, the IC50 in test [1] and in test [2] was above 100 µM each time.
For `CN1CCN(c2ccc(Nc3ncc4cc(C#N)c(=O)n(C5CCCCC5)c4n3)cc2)CC1`, the IC50 in the test on DU-145 came out at 50 µM; in the test on K562, 1.5 µM.
In the same order, the values of `N#Cc1cc2cnc(NCc3ccccc3)nc2n(C2CCCC2)c1=O` are 75 µM and 100 µM.
For `COc1cccc(Nc2ncc3cc(C#N)c(=O)n(C4CCCC4)c3n2)c1` the same measures were 0.5 µM and 5 µM.
In the same order, the values of `CN1CCN(c2ccc(Nc3ncc4cc(C#N)c(=O)[nH]c4n3)cc2)CC1` are 30 µM and 30 µM.
As for `COc1ccc(Nc2ncc3cc(C#N)c(=O)n(C4CCCC4)c3n2)c(OC)c1`, the concentration for half-maximal inhibition (IC50) in the test with DU-145 and with K562 was 15 µM each time.
On to `N#Cc1cc2cnc(Nc3cccc4cccnc34)nc2n(C2CCCC2)c1=O`, for which the IC50 in the test with DU-145 and with K562 was 1 µM each time.
`N#Cc1cc2cnc(Nc3ccc4[nH]ccc4c3)nc2n(C2CCCC2)c1=O`: the IC50 in the test with DU-145 and in the test with K562 was 5 µM in each case.
In the case of `N#Cc1cc2cnc(Nc3ccc(N4CCOCC4)cc3)nc2n(C2CCCC2)c1=O`, the values for the IC50 in the test on DU-145 and with K562 were 15 µM and 5 µM, respectively.
As to `COc1ccc(Nc2ncc3cc(C#N)c(=O)n(C4CCCC4)c3n2)cc1OC`, the IC50 in the test on DU-145 worked out at 5 µM; in the test on K562, 2 µM.
For `COc1ccccc1Nc1ncc2cc(C#N)c(=O)n(C3CCCC3)c2n1` the same measures were 30 µM and 15 µM.
In the same order, the values of `CCCCCn1c(=O)c(C#N)cc2cnc(Nc3ccc(N4CCN(C)CC4)cc3)nc21` are 1.5 µM and 0.75 µM.
For `CN1CCN(c2ccc(Nc3ncc4cc(C#N)c(=O)n(C5CCCC5)c4n3)nc2)CC1` the same measures were 15 µM and 5 µM.
For the molecule `CN1CCN(c2ccc(Nc3ncc4cc(C(=O)Nc5ccc(F)cc5)c(=O)n(C5CCCC5)c4n3)cc2)CC1`, the IC50 with DU-145 came out at 30 µM; with K562 it was 15 µM.
For `N#Cc1cc2cnc(Nc3ccc(N4CCOCC4)cn3)nc2n(C2CCCC2)c1=O` the same measures were 15 µM and 5 µM.
For `N#Cc1ccc(Nc2ncc3cc(C#N)c(=O)n(C4CCCC4)c3n2)cc1` the same measures were 5 µM and 75 µM.
For `CN1CCN(c2ccc(Nc3ncc4cc(S(=O)(=O)c5ccc(Cl)cc5)c(=O)n(C5CCCC5)c4n3)cc2)CC1` the same measures were 15 µM and 5 µM.
`N#Cc1cc2cnc(N3CCN(c4ccc(C(F)(F)F)cn4)CC3)nc2n(C2CCCC2)c1=O`: the IC50 is 100 µM in the test on DU-145 and 30 µM with K562.
For `CCCn1c(=O)c(C#N)cc2cnc(Nc3ccc(N4CCN(C)CC4)cc3)nc21` the same measures were 15 µM and 5 µM.
On to `COc1ccc(CS(=O)(=O)c2cc3cnc(Nc4ccc(N5CCN(C)CC5)cc4)nc3n(C3CCCC3)c2=O)cc1[N+](=O)[O-]`, for which the IC50 in the test on DU-145 was 5 µM; with K562, 2 µM.
In the same order, the values of `CCCCn1c(=O)c(C#N)cc2cnc(Nc3ccc(N4CCN(C)CC4)cc3)nc21` are 0.75 µM and 0.75 µM.
In the same order, the values of `COc1ccc(CS(=O)(=O)c2cc3cnc(Nc4ccc(N5CCN(C)CC5)cc4)nc3n(C3CCCC3)c2=O)cc1O` are 2 µM and 2 µM.
For `N#Cc1cc2cnc(Nc3ccccc3O)nc2n(C2CCCC2)c1=O` the same measures were 15 µM and 15 µM.
For the molecule `CN1CCN(c2ccc(Nc3ncc4cc(S(C)(=O)=O)c(=O)n(C5CCCC5)c4n3)cc2)CC1`, the IC50 in the test on DU-145 and in the test with K562 was 5 µM in each case.
As for `CC(=O)c1c(C)c2cnc(Nc3ccc(N4CCNCC4)cn3)nc2n(C2CCCC2)c1=O` [PALBOCICLIB], the outcome in the test with MDA-MB-231 [3], in the test on MCF7 [4], with MDA-MB-231 [5] and in the test with MCF7 [6] was inactive. For the same molecule, the result in the test with MDA-MB-231 [7] and with MCF7 [8] was Active. The inhibition entry in test [9] and in test [10] was “Active” each time. The IC50 in test [11] is above 10 µM; in [12] it was above 5 µM; with DU-145, 7.5 µM; in the test with K562, 2 µM.
For the molecule `COc1cc(Nc2ncc3cc(C#N)c(=O)n(C4CCCC4)c3n2)cc(OC)c1`, the IC50 in the test with DU-145 and with K562 was 15 µM in each case.
Turning to `COc1ccc(Nc2ncc3cc(C#N)c(=O)n(C4CCCC4)c3n2)cc1`, the IC50 in the test on DU-145 turned out to be 25 µM; in the test on K562, 75 µM.
In the same order, the values of `CN1CCN(c2ccc(Nc3ncc4cc([N+](=O)[O-])c(=O)n(C5CCCC5)c4n3)cc2)CC1` are 2.5 µM and 0.75 µM.
In the same order, the values of `COc1ccc2cc(Nc3ncc4cc(C#N)c(=O)n(C5CCCC5)c4n3)ccc2n1` are 3 µM and 0.25 µM.
For the molecule `N#Cc1cc2cnc(Nc3cccc4[nH]ccc34)nc2n(C2CCCC2)c1=O`, the IC50 is 15 µM in the test on DU-145 and 30 µM in the test on K562.
For `CC(C)n1c(=O)c(C#N)cc2cnc(Nc3ccc(N4CCN(C)CC4)cc3)nc21` the same measures were 2.5 µM and 2.5 µM.
In the same order, the values of `CN1CCN(c2ccc(N(C(=O)c3ccc(C(F)(F)F)cc3)c3ncc4cc(C#N)c(=O)n(C5CCCC5)c4n3)cc2)CC1` are 1 µM and 0.5 µM.
For `CN1CCN(c2ccc(Nc3ncc4cc(C(=O)Nc5ccc(Cl)cc5)c(=O)n(C5CCCC5)c4n3)cc2)CC1` the same measures were 30 µM and 5 µM.
